Data as given in PMC3967199 (Scientific Reports, 2014).
Where two headings read alike, the source gives them in different places.

Key:
[1] = test system: MCF7 cells; assay: Peptide-SAQdot605 binding, fluorescence microscopy; type: cell-based
[2] = test system: H1299 and H460 xenografts; type: in vivo, NOD/SCID mice
[3] = test system: human NSCLC tumor samples; assay: Tumor microarray binding of Peptide-SAQdot 605; conditions: of 59 human NSCLC tumor samples; 10 nM Peptide-SAQdot 605, 30 minutes
Outline: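 Commercial paraffin lung cancer tissue microarray; dewaxed, antigen retrieval in 10 mM citrate pH 6.0 at 65°C for 10 min, blocked in PBS + 2.5% BSA. Stained with peptide conjugated 1:1 to streptavidin-Qdot605 in 50% PBS/50% RPMI with 2.5% bovine serum. Washed, DAPI-mounted, three areas imaged per sample. Red Qdot signal compared against green-channel autofluorescence; scored by five independent scientists.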

Sequence | Binding of peptide-SAQdot605 [1] | H460 tumor/H1299 tumor ([2]; animal shown, 24 h) | H460 tumor/lung ([2]; animal shown, 24 h) | H460/lung ([2]; average of mice (± SEM in text), i.v., ex vivo, 24 h) | H460 tumor/H1299 tumor ([2]; average of mice, i.v., ex vivo, 24 h) | Samples scored positive for peptide binding [3] | Tumor specificity in vivo ([2]; acetylated peptide) | Tumor uptake of non-acetylated peptide ([2]; free amino-terminus, before acetylation)
EAMNSAEQSAAVVQWEKRRI [Peptide H460.1] | specific binding | 8 fold | 15 fold | 14 ± 6.5 | 27 | – | – | –
FHAVPQSFYTAP [HCC15.2] | – | – | – | – | – | 24% | accumulates in both H1299 and H460 tumors | No tumor uptake
